Measurements gathered from unrelated publications.
gag-pol reverse transcriptase: Gag-Pol polyprotein, reverse transcriptase (gag-pol, Human immunodeficiency virus 1, UniProt P03366)
OPRD1: Delta-type opioid receptor (OPRD1, Homo sapiens, UniProt P41143)
gyrA: DNA gyrase subunit A (gyrA, Escherichia coli K-12, UniProt P0AES4)
HTR3A: 5-hydroxytryptamine receptor 3A (HTR3A, Homo sapiens, UniProt P46098)

Cc1cc(C)cc(S(=O)(=O)c2c(C(=O)NCCNS(=O)(=O)c3ccccc3F)[nH]c3ccc(Cl)cc23)c1
IC50 (gag-pol reverse transcriptase; enzyme activity; inhibitor; ELISA): 83 nM

CNC(=O)[C@@]12C[C@@H]1[C@@H](n1cnc3c(NC)nc(C#Cc4ccc(F)c(F)c4)nc31)[C@H](O)[C@@H]2O
Ki (OPRD1; ligand displacement; radioligand): > 10000 nM

N#Cc1ccc(Nc2nc(N)cc(Oc3c(F)cc(-c4ccccc4)cc3F)n2)cc1
IC50 (gag-pol reverse transcriptase; enzyme activity; inhibitor): 70 nM

CC(C)Oc1c(NC(=O)c2ccc(NC(=O)[C@H](CC(N)=O)NC(=O)c3ccc(NC(=O)c4ccccc4)cc3)cc2)ccc(C(=O)Nc2ccc(C(=O)O)cc2)c1O
IC50 (gyrA; enzyme activity; inhibitor): 4000 nM

Cc1cc(C)cc(S(=O)(=O)c2c(C(=O)NCCCCNS(=O)(=O)c3ccc(Br)cc3)[nH]c3ccc(Cl)cc23)c1
IC50 (gag-pol reverse transcriptase; enzyme activity; inhibitor; ELISA): 150 nM

CC(C)Oc1c(NC(=O)c2ccc(NC(=O)[C@H](CC(N)=O)NC(=O)c3ccc(NC(=O)Cc4ccc(C#N)cc4)cc3)cc2)ccc(C(=O)Nc2ccc(C(=O)O)cc2)c1O
IC50 (gyrA; enzyme activity; inhibitor): 16300 nM

CCn1c(-c2nc3cc(C(=O)N4CCC[C@@H](N)C4)cc(OC)c3n2C)cc2cccnc21
EC50 (HTR3A; calcium signal; agonist): > 50100 nM

CNc1nc(C#Cc2ccc(Cl)s2)nc2c1ncn2[C@H]1[C@H](O)[C@H](O)[C@]2(C(=O)OC(C)C)C[C@H]12
Ki (OPRD1; ligand displacement; radioligand): > 10000 nM

CCCCN1CCC(COC(=O)c2ccc(N)c(OCF)c2)CC1
Ki (HTR3A; cell-free assay; radioligand): > 10000 nM

Cc1cnc(-c2ccc(-c3ccc(NC(=O)Nc4c(F)cc(F)cc4F)cc3F)c3c2C(=O)NC3)[nH]1
Kd (STE20-like serine/threonine-protein kinase (SLK, Homo sapiens, UniProt Q9H2G2); binding; competition with immobilised ligand): 0.3 nM

Cc1cc(C)cc(S(=O)(=O)c2c(C(=O)NCCNS(=O)(=O)c3ccc(F)cc3)[nH]c3ccc(Cl)cc23)c1
IC50 (gag-pol reverse transcriptase; enzyme activity; inhibitor; ELISA): 66 nM

CC1=C(/C=C/C2=CCC[C@@]3(C)[C@H]2CC[C@@H]3[C@@](C)(O)CCCC(C)C)C[C@@H](O)CC1
EC50 (Oxysterols receptor LXR-alpha (NR1H3, Homo sapiens, UniProt Q13133); coactivator recruitment; agonist; TR-FRET): 10 to 100 nM

CNC(=O)[C@@]12C[C@@H]1[C@@H](n1cnc3c(NC)nc(C#Cc4ccc(Br)s4)nc31)[C@H](O)[C@@H]2O
Ki (OPRD1; ligand displacement; radioligand): > 10000 nM

CC(C)Oc1c(NC(=O)c2ccc(NC(=O)[C@H](CC(N)=O)NC(=O)c3ccc(NC(=O)c4ccc([N+](=O)[O-])c(OC(C)C)c4O)cc3)cc2)ccc(C(=O)Nc2ccc(C(=O)O)cc2)c1O
IC50 (gyrA; enzyme activity; inhibitor): > 50000 nM

CNC(=O)[C@@]12C[C@@H]1[C@@H](n1cnc3c(NC)cc(C#Cc4ccc(Cl)s4)nc31)[C@H](O)[C@@H]2O
Ki (OPRD1; ligand displacement; radioligand): > 10000 nM

N#Cc1ccc(Nc2nc(N)cc(Oc3c(F)cc(-c4ccc(C#N)c(F)c4)cc3F)n2)cc1
IC50 (gag-pol reverse transcriptase; enzyme activity; inhibitor): 40 nM

CC(C)COc1c(NC(=O)c2ccc(NC(=O)[C@H](CC(N)=O)NC(=O)c3ccc(NC(=O)c4ccc([N+](=O)[O-])cc4)cc3)cc2)ccc(C(=O)Nc2ccc(C(=O)O)cc2)c1O
IC50 (gyrA; enzyme activity; inhibitor): 900 nM

Cc1cc(C)cc(S(=O)(=O)c2c(C(=O)NCCCCNS(=O)(=O)c3ccc(C#N)cc3)[nH]c3ccc(Cl)cc23)c1
IC50 (gag-pol reverse transcriptase; enzyme activity; inhibitor; ELISA): 120 nM

CNC(=O)[C@@]12C[C@@H]1[C@@H](n1cnc3c(NC)nc(C#Cc4ccc(Cl)s4)nc31)[C@H](O)[C@@H]2O
Ki (OPRD1; ligand displacement; radioligand): > 10000 nM

Cc1cc(C)cc(S(=O)(=O)c2c(C(=O)NCCCNS(=O)(=O)c3cccnc3)[nH]c3ccc(Cl)cc23)c1
IC50 (gag-pol reverse transcriptase; enzyme activity; inhibitor; ELISA): 41 nM

CNc1nc(C#Cc2ccc(Br)s2)nc2c1ncn2[C@H]1[C@H](O)[C@H](O)[C@]2(C(=O)OC)C[C@H]12
Ki (OPRD1; ligand displacement; radioligand): > 10000 nM

Cc1ccc(S(=O)(=O)NCCCCNC(=O)c2[nH]c3ccc(Cl)cc3c2S(=O)(=O)c2cc(C)cc(C)c2)cc1
IC50 (gag-pol reverse transcriptase; enzyme activity; inhibitor; ELISA): 140 nM

CC(C)Oc1c(-n2cc(-c3ccc(NC(=O)C(CC(N)=O)NC(=O)c4ccc(NC(=O)c5ccc(C#N)cc5)cc4)cc3)nn2)ccc(C(=O)Nc2ccc(C(=O)O)cc2)c1O (centres unmarked)
IC50 (gyrA; enzyme activity; inhibitor): 1500 nM

Cc1cc(C)cc(S(=O)(=O)c2c(C(=O)NCCCCNS(=O)(=O)c3ccc(F)cc3)[nH]c3ccc(Cl)cc23)c1
IC50 (gag-pol reverse transcriptase; enzyme activity; inhibitor; ELISA): 150 nM

O[C@@H]1[C@H](O)[C@@H]2C[C@@H]2[C@H]1n1cnc2c(NCCc3ccccc3)nc(C#Cc3ccccc3)nc21
Ki (OPRD1; ligand displacement; radioligand): > 10000 nM

CC(C)Oc1c(NC(=O)c2ccc(NC(=O)[C@H](CC(N)=O)NC(=O)c3ccc(NC(=O)c4ccc(C5(C(F)(F)F)N=N5)cc4)cc3)cc2)ccc(C(=O)Nc2ccc(C(=O)O)cc2)c1O
IC50 (gyrA; enzyme activity; inhibitor): 16000 nM
